# A selection: hits, their analogues and other compounds. The true share with any hit is near 1.6%.
# TLR4-MyD88 BLA – inhibitors of human TLR4-MyD88 binding; actives 0.18% (n = 200,000); inhibition, % at 8.4 µM; HeLa CL3-4 TLR4/MyD88 BLA complementation, FRET ratio; AID 861; O00206+Q99836; in the data active means inhibition above about 25%;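 further: 0% = vehicle and 100% = reference inhibitor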
# NOD2 RIPK2 PPI – NOD2-RIPK2 protein interaction inhibition | CHO BLA complementation NOD2-RIPK2, CCF4 ratio | inhibition, % at 4.98 µM | actives 0.38% (n = 360,000) | AID 624267; in the data active means inhibition above about 21%;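 further: 0% = vehicle only and 100% = reference blocker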
# Dynein transport – blocks dynein driven cargo transport along microtubules; 3617.4 mouse cells, GR-EGFP nuclear translocation imaging; test concentration mostly 20 µM; stimulated with dexamethasone, 1 µM; hits give low values; z-score, hits read low; actives 0.47% (n = 220,000); AID 1381;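 active means plate z-score of nuclear minus cytoplasmic receptor signal below a set negative limit, without overly bright fluorescence or cell loss, cut at about -3.5 in these data, passing the limit was not always enough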;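 further: z-score of nuclear minus cytoplasmic ring GR-EGFP intensity difference per well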
#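 Buffer or medium – tet-free medium with charcoal-stripped serum · Signal – automated 10x imaging of fixed Hoechst-stained cells · Also added – dexamethasone agonist, 1.0 µM final, for 30 min · Incubation – induction 48 h, compound 1 h, agonist 30 min · Read-out – GR-EGFP nuclear translocation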
# TLR9-MyD88 block – TLR9-MyD88 interaction inhibition | Q9NR96+Q99836 | CHO BLA complementation TLR9-MyD88, CCF4 FRET ratio | inhibition, % at 4.98 µM | actives 0.21% (n = 340,000);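 active means inhibition above the mean over all tested compounds plus 3 SD, cut at about 21% in these data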;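 further: 0% = DMSO only wells and 100% = clavulanate BLA inhibitor control wells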
# Beta2AR agonist – agonists of human beta-2 adrenergic receptor inducing internalization. P07550. Am2.2-beta2AR cells, FAP receptor internalization, flow cytometry. response, % (no concentration beside the values). actives 0.43% (n = 340,000);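 active means response above a set limit, near 3 SD of response in nonfluorescent compounds, cut at about 42% in these data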
# Target sequence (P07550 whole entry, looked up): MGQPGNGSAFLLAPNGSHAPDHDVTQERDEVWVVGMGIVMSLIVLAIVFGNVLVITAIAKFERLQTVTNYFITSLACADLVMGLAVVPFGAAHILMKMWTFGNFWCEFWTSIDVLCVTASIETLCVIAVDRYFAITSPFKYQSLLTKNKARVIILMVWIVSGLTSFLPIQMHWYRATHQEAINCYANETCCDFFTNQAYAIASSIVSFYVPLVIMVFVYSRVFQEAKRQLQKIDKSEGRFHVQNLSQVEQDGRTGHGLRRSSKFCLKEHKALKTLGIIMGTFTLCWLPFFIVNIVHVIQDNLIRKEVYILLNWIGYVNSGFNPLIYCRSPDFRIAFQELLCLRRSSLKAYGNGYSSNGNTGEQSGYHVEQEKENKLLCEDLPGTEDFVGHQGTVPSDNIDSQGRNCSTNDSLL
# ABHD5-PLIN5 inh – blocks binding of human ABHD5 to perilipin-5; Q00G26+Q8WTS1; Split G. princeps luciferase complementation, luminescence, 4 h; inhibition, % at 4 µM; actives 0.78% (n = 360,000); AID 602281;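 active means inhibition above the mean inhibition across every tested compound plus 3 SD, cut at about 22% in these data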;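 further: 0% = DMSO only wells and the 100% control is not disclosed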
# B2AR ag CP1 – agonists of human beta-2 adrenergic receptor. AID 540358. actives 25% (n = 1,100). percent response (surface receptor), % at 10 µM. Am2.2-beta2AR cells, FAP surface receptor, flow cytometry; hits give low values. shares compounds with Beta2AR agonist;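 active means surface receptor percent response at or below 58%, roughly 3 SD from nonfluorescent compounds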
# FAP fluor counter – counter-screen for beta-2AR agonists: fluorescence in Am2.2 cells; 1,100 tested, under 10 active; calls only at 10 µM; FAP fluorogen flow cytometry, fluorescence counterscreen; hits give low values; shares compounds with Beta2AR agonist;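 active means percent response below a set limit in fluorescence channel 1 and below 50% in channel 8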
# An asterisk follows results filed as active; i = inactive; · = no result shown.
SMILES,TLR4-MyD88 BLA,NOD2 RIPK2 PPI,Dynein transport,TLR9-MyD88 block,Beta2AR agonist,ABHD5-PLIN5 inh,B2AR ag CP1,FAP fluor counter
Cc1ccccc1OCC(=O)NNC(=O)Cn1[nH]c(=O)c2ccccc2c1=O,·,-19,·,7,10,5,·,·
CCOC(=O)C1=CCN(S(=O)(=O)c2ccc(C)cc2)[C@H]1c1ccccc1Cl,·,-1,·,·,·,-6,·,·
Oc1c(CN2CCOCC2)cc(COCc2ccccc2)c2cccnc12,-1,-2,-0.86,-4,-2,12,92,i
Cc1ccc(Sc2ncccc2C(=O)NCC(c2ccc(F)cc2)N2CCOCC2)cc1C (configuration not stated),·,-1,·,-9,2,2,·,·
O=C(CN1CCCCC1)NC(=O)NC1CCCCC1,·,4,·,2,-4,-6,·,·
CC1=C/C(=N\NC(=S)NCc2ccccc2)CC1,-2,-4,0.31,-4,-2,-2,102,i
CCCCn1c(N)c(N(CCOC)C(=O)CC2CCCCC2)c(=O)[nH]c1=O,·,0,·,-6,-10,-7,·,·
COc1cc2c(cc1OC)C(c1ccc(-c3cc(Cl)ccc3Cl)o1)=NCC2,-2,-9,-0.07,-8,15,6,120,i
COc1ccccc1NC(=O)CCCCCN1C(=O)c2cccc([N+](=O)[O-])c2C1=O,·,6,·,-13,0,-4,·,·
COC(=O)c1cc(C(=O)OC)n(Cc2ccc(F)cc2)c1C,2,3,-0.55,0,2,3,·,·
CCC1CCCCN1CCCNC(=O)Cn1cnc2sc(C)c(S(=O)(=O)N3CC(C)CC(C)C3)c2c1=O (configuration not stated),·,-2,·,9,59*,2,89,i
CCCc1ccc(OCc2nc(-c3ccc(NC(=O)c4ccco4)cc3)no2)cc1,7,-7,-0.2,0,27,-3,42*,i
CC(=O)c1cccc(NC(=O)/C(=C\c2ccco2)NC(=O)c2cccs2)c1,-1,4,2.6,-9,-7,6,·,·
COc1ccc(CNCCC(c2ccc(OC(C)C)cc2)c2ccccc2OC)cc1 (configuration not stated),·,19,·,-1,28,-8,78,i
CC(C)c1ccc(NC(=O)C2(C)Cc3c(-c4cccc(C(N)=O)c4)ccnc3O2)cc1 (configuration not stated),·,3,·,·,·,2,·,·
Cc1ccccc1-n1nnnc1SCC(N)=O,-3,-18,2.2,4,2,7,·,·
Cc1ccc(NC(=O)c2ccc(N3CCOCC3)c([N+](=O)[O-])c2)cc1S(=O)(=O)N1CCOCC1,0,-4,-0.52,5,49*,4,20*,i
CCCc1nc2oc3c(NCC(C)O)ncnc3c2c2c1CCCC2 (configuration not stated),·,-2,0.36,·,-2,1,125,i
CCC1(c2ccccc2)SCC(c2ccccc2)=NC1=O (configuration not stated),·,-8,·,-1,6,-9,·,·
O=C(Nc1ccccc1)c1ccccc1CCc1ccccc1,0,-6,0.14,-6,32,-4,46*,i
N/C(=N\OC(=O)c1cccc(C(F)(F)F)c1)c1cnccn1,·,-8,·,-1,5,9,·,·
CC1=C(C(=O)Nc2ccc(C(=O)N3CCN(c4ccccc4F)CC3)cc2)SCCO1,·,-12,·,6,73*,-1,21*,i
C#CCOCCOCCOCCNc1nc(N2CCN(C(=O)[C@H](Cc3cc4ccccc4[nH]3)n3cc([C@@H](N)C(C)CC)nn3)CC2)nc(N2CCN(C(=O)[C@H](CCCCN)n3cc([C@@H](N)CO)nn3)CC2)n1 (some centres not stated),-9,·,1.4,·,·,·,·,·
O=C(CSc1nc2ccccc2c(=O)n1-c1ccc(F)cc1F)c1c[nH]c2ccccc12,-10,-4,-0.7,9,45*,-1,112,i
COc1cccc(/C=C/C(=O)OCC(=O)c2ccc3c(c2)NC(=O)CO3)c1,·,-3,·,-6,2,-5,·,·
SMILES,TLR4-MyD88 BLA,NOD2 RIPK2 PPI,Dynein transport,TLR9-MyD88 block,Beta2AR agonist,ABHD5-PLIN5 inh,B2AR ag CP1,FAP fluor counter
CN(C(=O)c1ccc(NC(=O)Cc2cccc(NC(=O)C3CCN(C(=O)C4CCCC4)CC3)c2)cc1)C1CCCC1,·,5,·,-1,47*,7,82,i
Cn1c(=O)[nH]c(=O)c2c1nc(Br)n2Cc1ccccc1Cl,9,4,0.92,-1,-2,-5,·,·
CC(C)Oc1cccc(C(=O)Nc2ccc(NC(=O)c3ccco3)cc2)c1,6,-9,-1.3,-9,-10,0,148,i
CSc1ncnc2c1ncn2CCCNCCCN1CCCC1=O,·,-3,·,4,·,7,·,·
Clc1ccccc1C(c1ccccc1)(c1ccccc1)n1ccnc1,-5,0,2.1,-1,51*,2,30*,i
O=C1CC(Sc2ncccn2)C(=O)N1c1ccccc1 (configuration not stated),-4,-1,-1.1,3,-2,-4,·,·
CN(Cc1ccc2c(c1)CCCN2C)C(=O)[C@H]1O[C@@H](n2ccc(=O)[nH]c2=O)[C@H](O)[C@@H]1O,·,-7,·,·,·,6,·,·
Cc1ncc(C(O)c2ccccc2)n1Cc1ccccc1 (configuration not stated),·,5,·,0,·,-10,·,·
CC(S(=O)(=O)c1ccccc1)S(=O)(=O)c1ccccc1,·,-4,·,0,·,-3,·,·
O=C(OCc1cn([C@H]2CN(CC3CCCCC3)[C@@H](c3ccc(Cl)cc3)C[C@@H]2O)nn1)c1ccccc1,·,-1,·,7,·,0,·,·
O=c1n(Cc2ccccc2)c(O)c2n1Cc1ccccc1N=C2c1ccc(C(F)(F)F)cc1,·,-1,·,·,·,-4,·,·
COc1cccc(CNC(=O)C(C)n2ccc3cc(S(=O)(=O)N4CCCCCC4)ccc32)c1 (configuration not stated),·,-2,·,-16,47*,6,112,i
O=C(CN1CCNCC1)N1CCOCC1,·,-7,·,·,·,10,·,·
O=[N+]([O-])c1ccc(Sc2ccccn2)nc1,·,2,-0.92,9,-8,2,·,·

# Screening results as filed in PubChem.
